A selection: hits, their analogues and other compounds. The true share with any hit is near 2.1%.
SUMO1-SIM PPI: alters human SUMO1 binding to SIM partners; SUMO1 binding to a labelled peptide, TR-FRET, 1 h; inhibition, % at 20 µM; 360,000 compounds, 0.33% hits; AID 602429; in the data active = inhibition above about 37%
Target sequence (P63165 whole entry, looked up): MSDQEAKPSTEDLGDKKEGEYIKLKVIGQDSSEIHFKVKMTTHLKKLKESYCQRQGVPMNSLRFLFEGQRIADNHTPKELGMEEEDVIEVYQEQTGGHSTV
STEP block: STEP (human) phosphatase inhibition; P54829; 360,000 compounds, 0.25% hits; inhibition, % at 20 µM; recombinant STEP, OMFP fluorogenic substrate, fluorescence; AID 588621;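 active = inhibition at 20 µM, scaled per plate between control wells, above about 37%, limit read from the data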;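 also: 0% = DMSO with enzyme and substrate and 100% = substrate only without enzyme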
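Material: STEP (striatal-enriched tyrosine phosphatase) enzyme, cell-free | Medium: 50 mM Bis-Tris pH 6.0 with 2.5 mM DTT and 0.005% Tween 20 | Read-out: Percent inhibition scaled to no-enzyme and uninhibited-enzyme controls, plate-pattern corrected | Signal: Fluorescence read at 480 nm ex / 540 nm em | Times: 20 min reaction, room temperature, in the dark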
LMPTP block: LMPTP (human) inhibition. P24666. recombinant LMPTP-A, OMFP fluorogenic substrate, fluorescence intensity. inhibition, % at 20 µM. 360,000 compounds, 0.22% hits. AID 651560;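 active = compounds that cut the enzyme signal by at least half of the control window in the single-dose screen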;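 also: plate controls were DMSO wells with enzyme plus substrate for no effect and substrate without enzyme for full effect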
Target sequence (P24666 whole entry, looked up): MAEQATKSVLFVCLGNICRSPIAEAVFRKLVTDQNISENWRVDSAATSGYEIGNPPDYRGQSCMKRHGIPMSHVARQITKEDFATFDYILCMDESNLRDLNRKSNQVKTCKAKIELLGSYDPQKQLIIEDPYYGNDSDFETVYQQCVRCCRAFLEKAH
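Material: LMPTP-A; amount: 0.625 nM enzyme; doses: single 20 µM dose; times: reaction 50 min, room temperature, dark; technique: fluorescence intensity of OMFP turnover product; benchmarks: no-enzyme and uninhibited controls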
Scp-1 inhibitor: Scp-1 (human) phosphatase inhibition | inhibition, % at 20 µM | Recombinant Scp1, phosphopeptide, malachite green phosphate absorbance | AID 493091 | Q9GZU7 | 340,000 compounds, 0.88% hits;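 active = inhibition above about 50% at 20 µM, limit read from the data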;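 also: plate controls were DMSO wells with enzyme for no effect and wells lacking enzyme for full effect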
Target sequence (Q9GZU7 76-261 limits assumed): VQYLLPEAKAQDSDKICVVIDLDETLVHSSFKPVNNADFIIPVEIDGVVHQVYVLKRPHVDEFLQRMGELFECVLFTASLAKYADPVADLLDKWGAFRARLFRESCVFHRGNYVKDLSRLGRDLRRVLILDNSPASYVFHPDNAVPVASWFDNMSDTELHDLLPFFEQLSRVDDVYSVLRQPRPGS
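Material – SCP-1 phosphatase catalytic domain, residues 76-261 · Buffer or medium – Acidic Tris acetate buffer with magnesium and detergent · Also added – Phospho 17-mer peptide substrate · Compound – single 20 µM dose, 1% DMSO · Times – 45 min room-temperature reaction, 5 min colour, 30 min stabiliser · Technique – Phosphate-binding colour reagent, absorbance read at 630 nm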
DNMT1 inh: blocks human DNA methyltransferase DNMT1; DNMT1 molecular beacon, Hinp1I cleavage, fluorescence; inhibition (reported as % activation of signal), % at 10 µM; 360,000 compounds, 0.83% hits; in the data active = inhibition above about 50%
GRK2 inh: human GRK2 inhibition via aptamer displacement; bead flow cytometry, FAM-aptamer displacement from GRK2; inhibition of aptamer binding, % at 10 µM; 330,000 compounds, 0.59% hits; AID 488847;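 active = inhibition of aptamer binding above 40%, roughly 3 SD of noise, on plates passing a quality check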;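 also: median bead fluorescence of bound FAM aptamer so fluorescent compounds give negative values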
Scp1 confirm: confirmation of human Scp-1 phosphatase inhibitors. AID 540281. recombinant SCP-1 catalytic domain, phosphate release, malachite green absorbance. 2,500 compounds, 61% hits. inhibition, % at 20 µM. shares compounds with Scp-1 inhibitor;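 also: plate controls were DMSO with enzyme for no effect and buffer wells lacking enzyme for full effect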
MG interference: interferes with malachite green readout, flagging false Scp-1 hits; Colorimetric interference counterscreen, malachite green absorbance 630 nm; shares compounds with Scp-1 inhibitor; apparent inhibition (interference), % at 20 µM; AID 540313; 2,500 tested, under 10 active;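 also: compounds added after enzyme reaction finished so only phosphate colour detection is probed; plate controls were DMSO wells with completed Scp-1 reaction for no effect and substrate wells lacking enzyme for full effect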
Scp1 DSF: binds human Scp-1, shifting its melting temperature. Recombinant SCP1, Sypro Orange thermal shift Tm. thermal shift relative to vanadate control, % at 40 µM. 1,500 compounds, 25% hits. shares compounds with Scp-1 inhibitor;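 active = substances whose mean melting-temperature shift, as a percentage of the reference inhibitor's shift, reaches about 5.3%, limit read from the data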;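 also: 0% = Tm of DMSO wells and 100% = Tm with sodium orthovanadate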
* marks the source's active call; other numbers are inactive results; . = no result given.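 The calls were made as follows, unless noted: active = inhibition of at least 30% at 20 µM; inactive = the rest.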

SMILES	SUMO1-SIM PPI	STEP block	LMPTP block	Scp-1 inhibitor	DNMT1 inh	GRK2 inh	Scp1 confirm	MG interference	others
CC(=O)N1c2ccc(S(=O)(=O)NCCC(=O)NCCc3ccc(C)cc3)cc2CC1C (stereo not given)	-1.8	-0.5	0.7	-6.2	0.3	5.0	.	.
CC(C)(C)C(=O)O/N=C(\N)COc1cccc(Cl)c1	2.1	-1.4	0.3	79.2*	2.2	0.0	-8.4	-7.9
CCOC(=O)c1c(C)[nH]c(C)c1C(=O)CSc1nc2ccccc2n1CCC#N	3.5	14.4	-0.4	-3.9	5.0	2.0	.	.
Cc1ccccc1NS(=O)(=O)c1ccc2c(c1)CCC(=O)N2	3.1	0.6	-2.7	.	0.5	.	.	.
O=C(O)Cn1nc2c3c(cccc3c1=O)-c1ccccc1-2	-14.2	1.4	-1.9	-0.3	2.5	0.0	.	.
O=C(N/N=C/c1ccc(OCCCF)cc1)c1ccc(C(F)(F)F)cc1	1.7	24.8	29.8	93.2*	28.3	2.0	63.9*	-18.6	Scp1 DSF=-12.9
COC(=O)[C@]12CCCCC=C1N(Cc1ccc3c(c1)OCO3)C(=O)[C@H](CC(=O)NCCCN1CCCC1=O)C2	1.3	.	0.0	.	.	.	.	.
COc1ccc(S(=O)(=O)NC(=O)C2(C)CCN2C(=O)C2CC2)cc1 (stereo not given)	0.2	-1.8	-1.8	.	1.3	.	.	.
Cc1cnc(C(=O)OCc2nc3ccsc3c(=O)[nH]2)cn1	19.9	3.0	1.8	65.5*	25.9	12.0	64.2*	-6.0	Scp1 DSF=11.0*
NS(=O)(=O)c1ccc(N=Nc2c(O)c(C(=O)O)cc3ccccc23)cc1	-22.2	8.9	16.3	17.1	-27.9	1.0	.	.
CN(C)C(=O)c1ccc(NC(=O)c2cc(-c3ccco3)nc3ccccc23)cc1	-12.0	13.0	12.0	65.8*	50.2*	15.0	58.0*	-4.6	Scp1 DSF=5.0
Cc1ccc2ccccc2c1C(O)c1ncc(-c2ccccc2Cl)[nH]1 (stereo not given)	-3.6	-0.1	1.4	.	6.0	.	.	.
Cc1ccc(OCC(=O)NNC(=O)Cn2nnc(-c3ccccc3)n2)cc1	-3.4	31.5	35.8	52.6*	0.9	0.0	41.2*	-4.3	Scp1 DSF=-8.1
COc1cccc2cc(-c3nc4ccccc4[nH]3)c(=O)oc12	-17.3	1.0	5.0	3.0	4.3	0.0	.	.
CCNC(=O)C[C@@H]1CC[C@@H]2NC[C@@H](O)COC[C@H]2O1	-3.4	.	-2.8	.	.	.	.	.
O=C(O)c1cc(O)ccc1O	-1.9	-2.8	-1.2	-3.8	0.1	.	.	.
CCC(CC)C(=O)N1CCN(Cc2nc3ccccc3c(=O)[nH]2)CC1	-6.3	0.3	-2.9	-4.7	-0.1	0.0	.	.
Fc1ccc2cnc(-c3ccccc3)c(-c3ccc(C(F)(F)F)cc3)c2c1	4.8	1.1	1.2	72.5*	13.0	0.0	7.2	-12.3
COc1ccc(-c2csc(C(C)(O)c3ccncc3)n2)cc1OC (stereo not given)	1.1	-0.2	29.6	.	-10.9	.	.	.
COc1ccc2nc(COC(=O)c3cccs3)c(C(C)=O)[n+]([O-])c2c1	-25.7	-0.6	0.1	102.7*	-3.2	6.0	0.5	-16.2
Cc1ccc(CCNC(=O)C2CCN(S(=O)(=O)c3ccc4c(c3)NC(=O)C(C)S4)CC2)cc1 (stereo not given)	-5.0	2.8	1.0	-5.5	6.5	0.0	.	.
Fc1ccccc1COc1ccc(-c2nnn(Cc3ccccc3F)n2)cc1	3.2	-0.9	2.9	-18.5	-6.9	1.0	.	.
COc1cccc(NC(=O)C2CCCN(S(=O)(=O)c3cccc4cccnc34)C2)c1 (stereo not given)	-0.7	2.4	-0.5	86.4*	-1.6	0.0	5.4	-1.0
